In ChEMBL document CHEMBL2385008, “Inducers of hypoxic response: marine sesquiterpene quinones activate HIF-1” (2013):
Calls of active or inactive are those of the source. The rule behind the calls is not given here.

Legend:
T47D [1] = assay: Cytotoxicity against human T47D cells assessed as growth inhibition at 3 to 30 uM after 48 hrs by SRB assay; assay type: functional, cell-based
Method in brief: (§1)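 T47D or MDA-MB-231 breast tumor cells (DMEM/F12, 10% FBS, penicillin/streptomycin) plated in 96-well format and exposed to compound for 48 h. Viability read by sulforhodamine B staining and expressed as % inhibition relative to untreated control. One representative experiment in triplicate, mean with SD.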

T47D [2] = assay: Activation of HIF-1 (unknown origin) transfected in human T47D cells at 3 to 30 uM after 16 hrs by luciferase reporter gene assay; assay type: cell-based
Method in brief: (§2)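 T47D breast tumor cells grown in DMEM/F12 with L-glutamine, 10% FBS and penicillin/streptomycin, transfected with HIF-1 reporter pHRE3-TK-Luc; compound exposure 16 h. Luciferase activity normalized to untreated control as relative luciferase activity; 1,10-phenanthroline used as HIF-1 activator control. Mean + SD, n = 4.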

MDA-MB-231 = assay: Cytotoxicity against human MDA-MB-231 cells assessed as growth inhibition at 3 to 30 uM after 48 hrs by SRB assay; assay type: functional, cell-based; method in brief: as §1
T47D [3] = assay: Activation of HIF-1 in human T47D cells assessed as increase in secreted VEGF production at 10 uM after 16 hrs by ELISA; assay type: cell-based
Method in brief: (§3)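 T47D cells treated at 10 μM for 16 h. VEGF protein measured by ELISA in conditioned medium (secreted) or cell lysate (cellular), normalized to cellular protein by micro BCA assay. Untreated medium control; 1,10-phenanthroline positive control. Mean + SD pooled from two independent experiments (n = 3); p < 0.05 versus untreated control flagged.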

T47D [4] = assay: Cytotoxicity against human T47D cells assessed as growth inhibition at 30 uM after 48 hrs by SRB assay relative to control; assay type: functional; settings: read-out: GI; method in brief: as §1
T47D (Homo sapiens) = assay: Activation of HIF-1 in human T47D cells assessed as increase in VEGF production at 10 uM after 16 hrs by ELISA
T47D [5] = assay: Activation of HIF-1 (unknown origin) transfected in human T47D cells at 10 uM after 16 hrs by luciferase reporter gene assay relative to control; assay type: cell-based; method in brief: as §2
T47D [6] = assay: Activation of HIF-1 in human T47D cells assessed as increase in cellular VEGF production at 10 uM after 16 hrs by ELISA; assay type: cell-based; method in brief: as §3

Compound | growth inhibition (GI) (T47D [1]) | Activity (T47D [2]) | growth inhibition (GI) (MDA-MB-231) | Activity (T47D [3]) | inhibition of growth at 30 µM (T47D [4]) [%] | Activity (T47D (Homo sapiens)) | Activity (T47D [5]) [%] | Activity (T47D [6])
COC1=CC(=O)C2=C(C[C@@H]3[C@@]4(C)CCCC(C)(C)[C@@H]4CC[C@@]3(C)O2)C1=O | Dose-dependent effect | inactive | Dose-dependent effect | – | – | – | – | –
C=C1CCC[C@H]2[C@](C)(CC3=C(O)C(=O)C=C(OC)C3=O)[C@H](C)CC[C@@]12C (relative stereo) | Dose-dependent effect | – | Dose-dependent effect | Active | 60 | Active | 830 | Active
C=C1CCC[C@@]23OC4=C(C[C@]2(C)[C@H](C)CC[C@@]13C)C(=O)C(OC)=CC4=O | Dose-dependent effect | inactive | Dose-dependent effect | – | – | – | – | –
COC1=CC(=O)C(O)=C(C[C@]2(C)[C@H](C)CC[C@]34C[C@@]3(C)CCC[C@@H]24)C1=O | Dose-dependent effect | – | Dose-dependent effect | Active | 58 | Active | 1000 | Active
COC1=CC(=O)C2=C(C[C@]3(O2)[C@@H](C)CC[C@H]2C(C)(C)CCC[C@@]23C)C1=O | Dose-dependent effect | inactive | Dose-dependent effect | – | – | – | – | –
C=C1CCC[C@H]2[C@](C)(CC3=C(O)C(=O)C=C(OC)C3=O)[C@@H](C)CC[C@]12C [ILIMAQUINONE] | Dose-dependent effect | – | Dose-dependent effect | Active | 56 | Active | 930 | Active
c1cnc2c(c1)ccc1cccnc12 | – | – | – | Active | – | – | – | Active
COC1=CC(=O)C2=C(C[C@]3(C)[C@H](C)CC[C@]45C[C@@]4(C)CCC[C@]53O2)C1=O | Dose-dependent effect | inactive | Dose-dependent effect | – | – | – | – | –
CC1(C)CCC[C@]2(C)[C@H]3Cc4cc(O)ccc4O[C@@]3(C)CC[C@@H]12 | inactive | inactive | inactive | – | – | – | – | –
COC(=O)c1cc2c(c(O)c1O)O[C@@]1(C2)[C@@H](C)CC[C@H]2C(C)(C)CCC[C@@]21C | Dose-dependent effect | inactive | Dose-dependent effect | – | – | – | – | –
